Experimental data gathered from unrelated publications.
Compare with care: the assays were run in different laboratories.
Target: Mitogen-activated protein kinase 9 (MAPK9, Homo sapiens, UniProt P45984)

| SMILES | effect on | mode | method | concentration | endpoint | result |
| --- | --- | --- | --- | --- | --- | --- |
| Cn1cncc1[C@@](O)(COc1ccc(C#N)cc1-c1ccc(OC(F)(F)F)cc1)c1ccc(C#N)cc1 | cell-free assay | – | competition with immobilised ligand | 1 µM | remaining binding | 92% |
| O=c1[nH]c2ccccc2n1C1CCN(Cc2ccc(-c3[nH]c4cc5ncnc5cc4nc3-c3ccccc3)cc2)CC1 | cell-free assay | – | – | 0.5 µM | remaining signal | 91.9% |
| COc1ncccc1-c1cnn2ccc(N3CCN(C(=O)OC(C)C)CC3)nc12 | binding | – | competition with immobilised ligand | 1 µM | remaining binding | 100% |
| Nc1ncc(-c2nc(N3CCOCC3)nc(N3CCOCC3)n2)c(C(F)F)n1 | binding | – | competition with immobilised ligand | 10 µM | remaining binding | 83% |
| Cn1cc(-c2cccc(N3CCc4c(sc5c4CC(C)(C)C5)C3=O)c2CO)cc(Nc2ccncn2)c1=O | enzyme activity | inhibitor | – | 1 µM | inhibition | 12% |
| Cc1nn(C)cc1-c1nc2c(N3CCN(Cc4ccc(Cl)cc4)CC3)c(Cl)cnc2[nH]1 | binding | – | competition with immobilised ligand | 1 µM | remaining binding | 100% |
| Cn1cc(-c2cc(F)cc(N3CCn4c(cc5c4CCCC5)C3=O)c2CO)cc(Nc2ccc(N3CCN(C4COC4)CC3)cn2)c1=O | enzyme activity | inhibitor | – | 0.1 µM | inhibition | 1% |
| CC(C)(C)c1cc(C=C(C#N)C#N)cc(Br)c1O | enzyme activity | inhibitor | – | 0.5 µM | remaining activity | 103% |
